Hits are enriched below; roughly 2.9% of the tested compounds scored in any of these assays.
mABHD4 FP = inhibitors of mouse ABHD4 | Q8VD66 | purified mABHD4, FP-Rh probe fluorescence polarization | inhibition, % at 8.92 µM | 0.54% of 370,000 active | AID 720543;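 active means inhibition exceeding the mean over every tested compound plus 3 SD, cut at about 30% in these data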
Target sequence (Q8VD66 whole entry, looked up): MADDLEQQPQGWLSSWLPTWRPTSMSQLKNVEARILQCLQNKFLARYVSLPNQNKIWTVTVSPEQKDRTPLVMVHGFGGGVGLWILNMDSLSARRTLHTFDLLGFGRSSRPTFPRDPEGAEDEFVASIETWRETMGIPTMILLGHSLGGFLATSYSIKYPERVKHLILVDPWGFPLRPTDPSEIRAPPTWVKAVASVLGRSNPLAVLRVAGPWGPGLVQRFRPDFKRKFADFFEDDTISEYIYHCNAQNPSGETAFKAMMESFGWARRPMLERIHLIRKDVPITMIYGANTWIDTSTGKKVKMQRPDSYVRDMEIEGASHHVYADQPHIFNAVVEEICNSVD
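Assay system: wild-type mouse ABHD4 protein; compound: single nominal dose of 8.92 µM, 0.89% DMSO final; schedule: 45 min + 60 min at 25 °C; measured by: FP readout, ex 525 nm / em 598 nm; evaluation: % inhibition of FP-Rh probe binding versus controls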
SIAE primary = blocks human sialic acid acetylesterase; Q9HAT2; SIAE FP-Rh probe binding, fluorescence polarization; inhibition, % at 9.66 µM; 0.69% of 370,000 active; AID 1053197;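 active means inhibition above a cutoff: mean of compounds within the control limits plus 3 SD of those, cut at about 17% in these data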
PRMT1 FP inh = blocks human protein arginine methyltransferase 1; Q99873; recombinant PRMT1, activity-based probe fluorescence polarization; inhibition, % at 2.79 µM; 1.3% of 370,000 active; AID 652257;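 active means inhibition above about 21% made by adding two undisclosed values, limit read from the data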
Target sequence (Q99873 whole entry, looked up): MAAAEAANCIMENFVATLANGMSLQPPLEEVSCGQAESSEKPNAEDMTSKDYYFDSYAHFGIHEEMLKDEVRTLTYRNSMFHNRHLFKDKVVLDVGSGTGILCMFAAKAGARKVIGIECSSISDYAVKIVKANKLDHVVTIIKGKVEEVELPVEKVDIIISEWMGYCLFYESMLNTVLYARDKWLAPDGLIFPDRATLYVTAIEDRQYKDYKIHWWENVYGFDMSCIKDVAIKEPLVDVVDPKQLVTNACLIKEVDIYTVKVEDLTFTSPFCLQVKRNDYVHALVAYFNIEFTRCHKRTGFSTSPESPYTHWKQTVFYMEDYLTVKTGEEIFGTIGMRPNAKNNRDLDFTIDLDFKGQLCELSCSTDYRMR
TCR CD3 inh = human TCR-CD3 binding inhibition; inhibition, % at 9.4 µM; 0.37% of 360,000 active; TAMRA-labeled TCR probe fluorescence, biochemical; AID 651800;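 further: recombinant mutant TCR 2C K166C tagged with TAMRA read by polarization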
PAD4 inh = PAD4 (human) enzyme inhibition. recombinant PAD4, RCA probe fluorescence polarization. inhibition, % at 6.36 µM. Q9UM07. AID 485272. 0.41% of 330,000 active;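 active means percent inhibition above a cutoff equal to the mean of all tested compounds plus 3 SD, cut at about 15% in these data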
HTRA1 inh = inhibitors of human serine peptidase HTRA1. 0.5% of 340,000 active. inhibition, % at 5.96 µM. recombinant HTRA1, FP-rhodamine activity-based probe, fluorescence polarization. AID 504803; in the data active means inhibition above about 36%
HTRA1 conf = confirmation of human HTRA1 inhibitors; AID 540248; recombinant HTRA1, FP-rhodamine activity-based probe, fluorescence polarization; inhibition, % at 5.96 µM; 66% of 1,600 active; shares compounds with HTRA1 inh;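 active means mean inhibition over three repeats above a set limit taken from the earlier primary screen, cut at about 37% in these data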;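 further: inhibitors block probe binding so polarization drops and inhibition rises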
BSA probe FL = interferes with TAMRA-BSA probe, flagging TCR-CD3 hits; AID 652035; inhibition, % at 9.4 µM; TAMRA-labeled BSA probe fluorescence counterscreen; 10% of 1,200 active; shares compounds with TCR CD3 inh; in the data active means inhibition above about 23%
TCR-CD3 inh conf = TCR-CD3 interaction inhibition, confirmation. AID 652036. inhibition, % at 9.4 µM. shares compounds with TCR CD3 inh. TAMRA-labeled TCR probe fluorescence binding assay. 48% of 1,200 active
PRMT1 confirm = confirmation of human PRMT1 inhibitors; shares compounds with PRMT1 FP inh; recombinant His-PRMT1, activity-based probe fluorescence polarization; inhibition, % at 2.79 µM; 42% of 3,300 active;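 active means mean inhibition across replicates above the hit cutoff derived for the earlier primary screen, cut at about 22% in these data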
mABHD4 conf = confirmation of mouse ABHD4 inhibitors; shares compounds with mABHD4 FP; purified mABHD4, FP-Rh probe fluorescence polarization; inhibition, % at 8.92 µM; 55% of 1,800 active;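 active means mean inhibition across replicates above the hit cutoff set in the primary screen, cut at about 30% in these data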
SIAE confirm = confirmation of human SIAE inhibitors | shares compounds with SIAE primary | SIAE FP-Rh activity-based probe, fluorescence polarization | inhibition, % at 9.66 µM | 13% of 2,300 active;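 active means mean inhibition of the replicates above the hit cutoff set in the primary screen, cut at about 17% in these data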;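 further: inhibitors lower polarization as more probe stays unbound to SIAE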
A number is an active result; 0 = inactive; - = no result shown. Unless noted, no stated cut-off is given here; in the data, active means inhibition above about 19%; inactive means the rest.

SMILES	mABHD4 FP	SIAE primary	PRMT1 FP inh	TCR CD3 inh	PAD4 inh	HTRA1 inh	HTRA1 conf	mABHD4 conf	SIAE confirm	others
O=C1C=CC2=C3c4cc(O)c(O)cc4CC3(O)COC2=C1O (stereo not given)	0	28	56	88	-	45	44	-	0	BSA probe FL=0;TCR-CD3 inh conf=93
O=C(Nc1ccc(-n2cnnn2)cc1)C1CCCCC1	0	0	0	0	0	0	-	-	-
O=C(N/N=C/c1ccc(O)c(O)c1)c1cc(-c2ccccc2)nc2ccccc12	0	19	0	0	0	63	76	-	0
S=C(Nc1ccc(N2CCOCC2)cc1)Nc1ccc2nc(-c3ccco3)c(-c3ccco3)nc2c1	38	21	43	0	0	48	0	42	0
CCOC(=O)c1nc(Nc2ccc(Nc3ccccc3)cc2)c2ccccc2n1	0	22	0	0	-	46	60	-	0
CCCCCCn1c(=O)[nH]c2nc3cc(N)c(C)cc3nc2c1=O	49	18	132	0	-	64	0	39	0	PRMT1 confirm=123
CCCCNC(=O)c1ccc2nc(-c3ccco3)c(-c3ccco3)nc2c1	60	27	42	23	0	53	39	52	0	BSA probe FL=0;TCR-CD3 inh conf=0;PRMT1 confirm=48
COc1ccc(C2C(C(=O)N3CCOCC3)CC(=O)N2c2ccc(OC)cc2)cc1 (stereo not given)	0	0	0	-	-	-	-	-	-
CCNc1ccc(Br)cc(C(=O)/C=C/c2ccccc2Cl)c1=O	37	22	33	0	0	64	0	43	0	PRMT1 confirm=0
Cc1ccc(-c2cc(-c3nnc(SCC(=O)N4c5ccccc5Sc5ccc(Cl)cc54)n3N)[nH]n2)cc1	0	0	0	-	-	-	-	-	-
CC(C)CN=Cc1c(O)c([N+](=O)[O-])cc2oc3c(c12)CCCC3	0	24	0	0	0	44	43	-	0
c1cc2c3c(cccc3c1)NC1(CCC3(CC1)Nc1cccc4cccc(c14)N3)N2	0	38	0	0	0	56	55	-	0
O=C(/C=C/c1ccc(O)c(O)c1)c1ccc(S(=O)(=O)N2CCCCCC2)cc1	0	45	0	0	0	55	56	-	0
CC(=O)Nc1ccc(NC(=O)CSc2nnc(-c3ccco3)o2)cc1	0	0	0	0	0	0	-	-	-
CCN(CCCNc1cc2c(c(N)c1S(=O)(=O)O)C(=O)c1ccccc1C2=O)c1ccccc1	102	33	23	0	-	86	83	103	23
O=C(COC(=O)c1cccc(S(=O)(=O)N2CCCCC2)c1)NCc1ccccc1	0	0	0	0	-	0	-	-	-
Cn1cc(/C=C(\NC(=O)c2ccccc2Cl)C(=O)N2CCOCC2)c2ccccc21	0	0	0	0	0	0	-	-	-
COC(=O)[C@]12C[C@H](CC(=O)NCCc3ccccc3OC)C(=O)N(CCC3=CCCCC3)C1=C[C@H](COCc1ccccc1)O[C@@H]2C	0	0	0	0	-	-	-	-	-
COc1ccc2nc(-c3ccco3)c(-c3ccco3)nc2c1	57	23	63	31	0	52	0	0	0	BSA probe FL=0;TCR-CD3 inh conf=31
CC(=O)NC(c1ccco1)c1cc(Cl)c2ccccc2c1O (stereo not given)	0	0	0	0	0	0	-	-	-
COC(=O)C/C=C/[C@@H](C)[C@H](NC(=O)OCC(Cl)(Cl)Cl)c1ccc(-c2ccccc2)cc1	0	0	0	-	-	-	-	-	-
Cn1c2ccccc2c2cc(/C=N/NC(=O)c3cc(O)ccc3O)ccc21	52	50	0	43	0	64	64	0	0	BSA probe FL=0;TCR-CD3 inh conf=23
O=S1(=O)c2ccc(Br)cc2OCCC2CCCCN21 (stereo not given)	0	0	0	0	-	-	-	-	-
CN(C)c1ccc2nc3ccc(=O)cc-3sc2c1	113	82	60	145	-	58	79	56	68	BSA probe FL=123;TCR-CD3 inh conf=103;PRMT1 confirm=35
N#C/C(=C\c1ccc(O)c(O)c1)C(=O)Nc1cccc2ncccc12	0	29	0	72	0	52	39	-	0	BSA probe FL=0;TCR-CD3 inh conf=60
SMILES	mABHD4 FP	SIAE primary	PRMT1 FP inh	TCR CD3 inh	PAD4 inh	HTRA1 inh	HTRA1 conf	mABHD4 conf	SIAE confirm	others
COC(=O)C1=C(C)N(Cc2ccccc2C(F)(F)F)C(=NCc2ccc(OC)cc2)NC1c1ccccc1C(F)(F)F (stereo not given)	0	0	0	0	-	-	-	-	-
CO[C@H]([C@H](C)/C=C/N(C)C=O)[C@@H](C)C(=O)CC[C@H](C)[C@H](O)[C@H](C)[C@H]1OC(=O)/C=C/C(C)=C/C[C@H](O)C[C@@H]2C=CC[C@@H](C[C@H](OC)[C@@H](C)[C@@H](OC)C[C@@H](OC)[C@@H]1C)O2	0	0	0	-	-	-	-	-	-
COc1ccc(C(=O)N/C(=C\c2ccccc2)C(=O)N2CCOCC2)cc1	0	0	0	0	0	0	-	-	-
O=C(N/N=C/C=C/c1ccccc1[N+](=O)[O-])c1cccs1	0	0	0	0	0	0	-	-	-
Cc1ccccc1C(=O)N[C@H](C(=O)N1CCC[C@H]1C(=O)NC1CCCC1)C1CCCCC1	0	0	0	0	-	-	-	-	-
O=S(=O)(c1ccc(F)cc1)N1CN(Cc2ccco2)c2nc3ccccc3nc21	45	34	26	46	0	46	0	0	0	BSA probe FL=0;TCR-CD3 inh conf=0;PRMT1 confirm=0
COc1ccc(C2C3=C(CC(C)(C)CC3=O)Oc3ncn(Cc4ccccc4)c(=N)c32)cc1 (stereo not given)	0	0	0	0	0	0	-	-	-
COC(=O)C1=C(C)N(Cc2ccccc2C(F)(F)F)C(=NCc2ccccc2)NC1c1ccc(Cl)cc1 (stereo not given)	0	0	0	0	-	-	-	-	-
O=[N+]([O-])c1cc2oc3c(c2c(C=NCc2ccccc2)c1O)CCCC3	31	28	0	0	0	43	54	31	0
COc1ccc(CCNC(=O)COC(=O)c2ccc(Br)o2)cc1OC	0	0	0	0	0	0	-	-	-
Nc1ccc(C(=O)N/N=C\c2cc(N=Nc3cccc4ccccc34)ccc2O)cc1	0	36	0	0	0	56	91	-	19
Cc1ccc(N=Cc2cccc(O)c2O)c(C)c1	49	20	0	0	0	84	43	30	0
CC(COc1ccccc1)CN1CCC(C(O)(c2ccccc2)c2ccccc2)CC1 (stereo not given)	0	0	0	-	-	-	-	-	-
Cc1cc(C)cc(C(=O)OCCN(C)C2CN(Cc3cn(Cc4cccc(F)c4)nn3)S(=O)(=O)C2)c1 (stereo not given)	0	0	0	-	-	-	-	-	-
Oc1ccc(N=Cc2ccc(OCc3ccccc3)cc2)cc1	68	45	36	32	0	63	0	0	0	BSA probe FL=0;TCR-CD3 inh conf=0
Oc1ccc(Nc2nc(-c3ccc4ccccc4c3)cs2)cc1	0	0	0	0	0	0	-	-	-
COc1cccc(/C=N/Nc2nc3ccccc3[nH]2)c1OC	0	0	0	0	0	0	-	-	-
CC(=O)Nc1ccc(-c2csc(N/N=C(/C)c3ccccc3)n2)cc1	0	0	0	0	0	0	-	-	-
CCOc1cc(/C=N/Nc2ccc(S(=O)(=O)Nc3ccccc3C(=O)O)cc2[N+](=O)[O-])cc(Cl)c1O	73	32	0	0	-	75	68	86	0

Bioassay records (PubChem)
